# Measured values of several laboratories.
# Matrix: plasma
SMILES,species,route,dose,notes,half-life [h]
Cc1cc(S(=O)(=O)NC2CC(N3CC[C@@H](OC4CN(c5cccc6c5n(C)c(=O)n6C5CCC(=O)NC5=O)C4)[C@H](F)C3)C2)ccc1Nc1ncc(C(F)(F)F)c(N2CCC[C@](C)(O)C2)n1 (stereo partly shown),rat,intravenous,2 mg/kg,,2.4
C=CC(=O)N1CCC[C@@H](n2nc(-c3ccc(Oc4ccccc4)cc3)c3c(N)ncnc32)C1,male Wistar rat,oral,40 mg/kg,,2.5
C[C@H]1Oc2cc(cnc2N)-c2c(nn(C)c2C#N)CN(C)C(=O)c2ccc(F)cc21,male Sprague-Dawley rat,oral,50 mg/kg,single dose,17.6
Cc1cc2c(C(N)=O)cccc2n1-c1nc2c(c(NCc3ccccc3)n1)CCCN2,male Sprague-Dawley rat,oral,10 mg/kg,single dose,1.2
C[C@@]12C[C@@]3(O)O[C@@H](O1)[C@]1(COC(=O)c4ccccc4)[C@H]3C[C@@]12O[C@@H]1O[C@H](CO)[C@@H](O)[C@H](O)[C@H]1O,male Sprague-Dawley rat,oral,80 mg/kg,,11.4
CNS(=O)(=O)c1ccc(Nc2ncc(C(F)(F)F)c(N3CCC[C@](C)(O)C3)n2)c(C)c1,rat,intravenous,2 mg/kg,,0.8
CCOCC(=O)N1CCC[C@H](C(=O)NCc2nc(-c3ccc(C)nc3)cs2)C1,male Sprague-Dawley rat,intravenous,1 mg/kg,,2.1
[2H]C([2H])([2H])NC(=O)c1cc(Oc2ccc(NC(=O)Nc3ccc(Cl)c(C(F)(F)F)c3)cc2)ccn1,rat,oral,40 mg/kg,single dose,23.2
CCOCC(=O)N1CCC[C@H](C(=O)NCc2nc(-c3ccc(C#N)nc3)cs2)C1,male Sprague-Dawley rat,intravenous,1 mg/kg,,1.8
O=C1CCC(N2Cc3cc(C4CCN(Cc5ccccc5)CC4)ccc3C2=O)C(=O)N1 (stereo not shown),male Sprague-Dawley rat,oral,3 mg/kg,,1.31
CC(=O)O[C@@H]1CC[C@@]2(C)[C@@H](CC[C@]3(C)[C@@H]2C(=O)C=C2[C@@H]4[C@@H](C)[C@H](C)CC[C@]4(C)CC[C@]23C)[C@@]1(C)C(=O)O,female Wistar rat,oral,1 mg/kg,single dose,9.9
C[C@H]1CN(c2ccc(C3CCC(=O)NC3=O)cc2F)CCN1CC12CCC(NS(=O)(=O)c3ccc(Nc4ncc(C(F)(F)F)c(N5CCC[C@](C)(O)C5)n4)c(F)c3)(CC1)CO2 (stereo partly shown),rat,intravenous,2 mg/kg,,3.4
COc1ccc(N(Cc2csc(-c3ccccc3)n2)C(=O)CCCCCC(=O)NO)cc1,female Sprague-Dawley rat,intravenous,5 mg/kg,,0.63
COCC(=O)N1CCC[C@H](C(=O)NCc2nc(-c3ccccc3)cs2)C1,male Sprague-Dawley rat,oral,3 mg/kg,,3.9
[2H]c1cc(C)c(NC(=O)c2cnc(Nc3cc(N4CCCCC4)nc(C)n3)s2)c(Cl)c1,male Sprague-Dawley rat,intravenous,1 mg/kg,,1.7
Cn1c(=O)c2[nH]cnc2n(C)c1=O,male Sprague-Dawley rat,intravenous,11.25 mg/kg,,4.81
C[C@H]1CN(CC2CCN(c3ccc(C4CCC(=O)NC4=O)cc3F)CC2)CC[C@H]1NS(=O)(=O)c1ccc(Nc2ncc(C(F)(F)F)c(N3CCC[C@](C)(O)C3)n2)c(F)c1 (stereo partly shown),rat,intravenous,2 mg/kg,,4.6
COc1cc(-c2cc(C(C)=O)n3ccccc23)c(OC)cc1Cn1ccnc1,male Sprague-Dawley rat,intravenous,5 mg/kg,,0.75
CNS(=O)(=O)c1ccc(Nc2ncc(C(F)(F)F)c([C@H]3CC[C@@](C)(O)CC3)n2)c(C)c1,rat,intravenous,2 mg/kg,,1.3
CONC(=O)c1cccc2c1cc(C)n2-c1nc2c(c(NCc3ccccc3)n1)CCCN2,male Sprague-Dawley rat,oral,10 mg/kg,single dose,1.15
C[C@]1(O)CCCN(c2nc(Nc3ccc(S(=O)(=O)N[C@H]4CC[C@H](CN5CCN(c6ccc(C7CCC(=O)NC7=O)cc6F)CC5)CC4)cc3F)ncc2C(F)(F)F)C1 (stereo partly shown),rat,intravenous,2 mg/kg,,3.7
Cc1nc(Nc2ncc(C(=O)Nc3c(C)cccc3Cl)s2)cc(N2CC[C@H](N)C2)n1,male Sprague-Dawley rat,intravenous,1 mg/kg,,3.8
CCONC(=O)N1CCC[C@H](C(=O)NCc2nc(-c3ccc(C#N)cc3)cs2)C1,male Sprague-Dawley rat,oral,3 mg/kg,,14
CC[C@@H]([C@H](C)O)n1ncn(-c2ccc(N3CCN(c4ccc(OC[C@@H]5CO[C@@](Cn6cncn6)(c6ccc(F)cc6F)C5)cc4)CC3)cc2)c1=O,Sprague-Dawley rat,oral,40 mg/kg,,15.7
CCCCC(=O)Nc1ccc(-c2ccc3ncn(CCC)c(=O)c3c2)cn1,male rat,intravenous,2.5 mg/kg,,0.582
COCC(=O)N1CCC[C@H](C(=O)NCc2nc(-c3ccc(C#N)cc3)cs2)C1,male Sprague-Dawley rat,intravenous,1 mg/kg,,1.5
C[C@]1(O)CCCN(c2nc(Nc3ccc(S(=O)(=O)N[C@@H]4CCN(CC5CCN(c6ccc(C7CCC(=O)NC7=O)cc6F)CC5)C[C@H]4F)cc3F)ncc2C(F)(F)F)C1 (stereo partly shown),rat,intravenous,2 mg/kg,,5.1
CCCc1nc2c(C)cc(-c3nc4ccccc4n3C)cc2n1Cc1ccc(-c2ccccc2C(=O)O)cc1,male Sprague-Dawley rat,oral,8 mg/kg,single dose,6.84
CNS(=O)(=O)c1ccc(Nc2ncc(C(F)(F)F)c(N3CCC(C)(O)CC3)n2)c(C)c1,rat,intravenous,2 mg/kg,,0.7
CC(C)(N)COCC(=O)N1CCC[C@H](C(=O)NCc2nc(-c3ccc(C(F)(F)F)cc3)cs2)C1,male Sprague-Dawley rat,oral,3 mg/kg,,7.3
COc1nc(-c2cccc(-c3ccccc3)c2C)ccc1CNCCNC(=O)CCCCCCCCCCC(=O)N1CCN(CCNC(=O)c2cc3c(=O)n4cccc(C)c4nc3n(CCc3cccs3)c2=N)CC1,male Sprague-Dawley rat,intraperitoneal,4 mg/kg,,4.7
